Legend:
Isoleucine--tRNA ligase [1] = target: T1, Isoleucine--tRNA ligase (Staphylococcus aureus, UniProt P41972); assay: (§1) Inhibition concentration against Isoleucyl-tRNA synthetase from Staphylococcus aureus NCTC 6571
T1 sequence (P41972 whole entry): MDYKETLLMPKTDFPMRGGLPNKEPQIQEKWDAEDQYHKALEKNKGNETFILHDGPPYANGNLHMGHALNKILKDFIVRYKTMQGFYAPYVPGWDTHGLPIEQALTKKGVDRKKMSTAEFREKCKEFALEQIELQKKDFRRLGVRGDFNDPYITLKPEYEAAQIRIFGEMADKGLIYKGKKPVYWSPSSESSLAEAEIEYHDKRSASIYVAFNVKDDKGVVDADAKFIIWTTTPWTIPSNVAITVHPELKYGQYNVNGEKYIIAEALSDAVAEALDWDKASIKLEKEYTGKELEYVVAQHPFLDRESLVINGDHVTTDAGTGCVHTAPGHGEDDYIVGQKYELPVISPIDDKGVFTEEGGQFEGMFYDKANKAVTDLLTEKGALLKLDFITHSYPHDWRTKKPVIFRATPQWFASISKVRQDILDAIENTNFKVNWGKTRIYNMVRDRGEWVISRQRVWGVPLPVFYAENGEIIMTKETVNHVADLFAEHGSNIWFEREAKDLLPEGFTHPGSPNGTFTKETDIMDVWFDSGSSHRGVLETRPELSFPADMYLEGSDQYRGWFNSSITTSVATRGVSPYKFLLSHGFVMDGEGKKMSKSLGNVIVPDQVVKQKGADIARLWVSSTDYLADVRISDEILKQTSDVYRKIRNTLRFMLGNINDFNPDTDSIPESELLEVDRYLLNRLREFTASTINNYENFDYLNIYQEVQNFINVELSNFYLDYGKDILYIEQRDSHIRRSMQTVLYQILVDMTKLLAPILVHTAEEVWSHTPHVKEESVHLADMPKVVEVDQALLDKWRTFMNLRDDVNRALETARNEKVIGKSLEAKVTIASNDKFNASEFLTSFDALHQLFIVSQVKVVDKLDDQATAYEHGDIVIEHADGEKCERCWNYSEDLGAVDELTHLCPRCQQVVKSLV
How it was run: (§2)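 IRS extracted from S. aureus grown to late stationary phase in shake flasks (Nutrient Broth No. 2). Cells were sonicated with lysostaphin, DNase-treated, dialysed against 20 mM Tris-HCl pH 8 with 5 mM MgCl2 and 2 mM DTT, then ultracentrifuged. Compound was preincubated with enzyme 5 min. Charging of E. coli tRNA with 4.8 µM [U-14C]-isoleucine and 5 mg/mL ATP was run 10 min at 37 °C. IC50 taken as 50% inhibition of 14C-Ile incorporation.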

Staphylococcus aureus = assay: minimum inhibitory concentration (MIC) against Staphylococcus aureus NCTC 6571.; format: functional
How it was run: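 Agar dilution MIC in blood agar base with 5% chocolated horse blood. Inoculum was an overnight nutrient broth culture, about 10^6 CFU per spot. Plates were incubated 18-24 h at 37 °C. MIC taken as the lowest concentration fully inhibiting growth.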

[2] = target: T2, Isoleucine--tRNA ligase (Staphylococcus aureus) (UniProt P41972); assay: as §1; conditions: concentration not given here; how it was run: as §2
T2 sequence (whole entry): T1 sequence (P41972 whole entry)

Isoleucine--tRNA ligase [3] = target: T1, Isoleucine--tRNA ligase; assay: Inhibition concentration against isoleucyl tRNA synthetase from Staphylococcus aureus NCTC 6571; how it was run: as §2

SMILES | IC50 (Isoleucine--tRNA ligase [1]) [nM] | MIC (Staphylococcus aureus) [ug m1 l-1] | inhibition [2] [%] | IC50 (Isoleucine--tRNA ligase [3]) [nM]
C[C@H]([C@@H]1O[C@H]1C[C@H]1CO[C@@H](Cc2ncc(-c3ccccc3)o2)[C@H](O)[C@@H]1O)[C@H](C)O |  | >64 | 0 | 
C[C@H]([C@@H]1O[C@H]1C[C@H]1CO[C@@H](Cc2cc(-c3ccccc3)on2)[C@H](O)[C@@H]1O)[C@H](C)O |  | >64 | 17 | 
C[C@H]([C@@H]1O[C@H]1C[C@H]1CO[C@@H](Cc2csc(-c3ccccc3)n2)[C@H](O)[C@@H]1O)[C@H](C)O |  | >64 |  | 14.3
C[C@H]([C@@H]1O[C@H]1C[C@H]1CO[C@@H](Cc2cc(-c3ccccc3)no2)[C@H](O)[C@@H]1O)[C@H](C)O | 13.1 | 4 |  | 

Second part, the compound after the results:

IC50 (Isoleucine--tRNA ligase [1]) [nM] | MIC (Staphylococcus aureus) [ug m1 l-1] | inhibition [2] [%] | IC50 (Isoleucine--tRNA ligase [3]) [nM] | SMILES
2.95 | 0.5 |  |  | CCOC(=O)/C=C(\C)C[C@@H]1OC[C@H](C[C@@H]2O[C@H]2[C@@H](C)[C@H](C)O)[C@@H](O)[C@H]1O
1.73 | 4 |  |  | C[C@H]([C@@H]1O[C@H]1C[C@H]1CO[C@@H](Cc2nc(-c3ccccc3)no2)[C@H](O)[C@@H]1O)[C@H](C)O
4.71 | 2 |  |  | C[C@H]([C@@H]1O[C@H]1C[C@H]1CO[C@@H](Cc2cnc(-c3ccccc3)o2)[C@H](O)[C@@H]1O)[C@H](C)O
5.19 | 8 |  |  | C[C@H]([C@@H]1O[C@H]1C[C@H]1CO[C@@H](Cc2nnc(-c3ccccc3)o2)[C@H](O)[C@@H]1O)[C@H](C)O
8.9 | 8 |  |  | C[C@H]([C@@H]1O[C@H]1C[C@H]1CO[C@@H](Cn2nnc(-c3ccccc3)n2)[C@H](O)[C@@H]1O)[C@H](C)O
1.7 | 0.13 |  |  | C/C(=C\C(=O)OCCCCCCCCC(=O)O)C[C@@H]1OC[C@H](C[C@@H]2O[C@H]2[C@@H](C)[C@H](C)O)[C@@H](O)[C@H]1O [MUPIROCIN]
